Source: ChEMBL document CHEMBL1122902, “Synthesis of the antileukemic agents 5,10-dideazaaminopterin and 5,10-dideaza-5,6,7,8-tetrahydroaminopterin” (J Med Chem, 1985)

Key:
[1] = target: T1, Folylpolyglutamate synthase, mitochondrial (Mus musculus) (UniProt P48760); assay: Activity (relative Vmax) was evaluated in vitro by purified mouse liver folate polyglutamate synthetase (FPGS).
T1 sequence (whole entry): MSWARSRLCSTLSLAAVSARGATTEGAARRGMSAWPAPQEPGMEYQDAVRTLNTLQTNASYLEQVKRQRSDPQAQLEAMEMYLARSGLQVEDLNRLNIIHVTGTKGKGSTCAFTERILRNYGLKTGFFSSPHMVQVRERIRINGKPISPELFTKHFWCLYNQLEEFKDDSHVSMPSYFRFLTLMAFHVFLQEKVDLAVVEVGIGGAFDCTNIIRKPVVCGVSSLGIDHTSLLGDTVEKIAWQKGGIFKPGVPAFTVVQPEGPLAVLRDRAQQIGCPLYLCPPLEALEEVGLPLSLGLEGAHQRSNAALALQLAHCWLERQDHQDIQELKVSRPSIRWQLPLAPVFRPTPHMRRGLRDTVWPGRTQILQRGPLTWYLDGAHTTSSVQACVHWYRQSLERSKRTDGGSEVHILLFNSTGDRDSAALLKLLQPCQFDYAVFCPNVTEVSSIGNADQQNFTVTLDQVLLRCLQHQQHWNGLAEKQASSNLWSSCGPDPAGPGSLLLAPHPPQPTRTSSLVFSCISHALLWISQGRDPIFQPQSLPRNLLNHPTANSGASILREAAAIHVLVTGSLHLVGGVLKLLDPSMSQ
Summary of the method: (§1)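 Full saturation curves used duplicate assays at each of six concentrations, usually spanning 0.2–3 apparent Km. Kinetic values were derived by the Cleland method. Each value is expressed as a proportion of the PteGlu value from saturation curves run in the same experiment.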

Mus musculus [2] = species on record: Mus musculus; assay: (§2) Inhibitory concentration against the growth of L1210 murine leukemia cells in tissue culture.; format: functional, cell-based
[3] = target: T1, Folylpolyglutamate synthase, mitochondrial (Mus musculus); assay: Activity (relative Km ) was evaluated in vitro by purified mouse liver folate polyglutamate synthetase (FPGS).; summary of the method: as §1
L1210 [4] = assay: as §2; format: functional, cell-based; details: Mus musculus
L1210 [5] = assay: (§3) In vivo activity(%ILS) at optimal dose of 4 mg/kg, by intraperitoneal administration in BDF1 mice against L1210 leukemia cells; format: functional; details: Mus musculus, L1210, ip
Mus musculus [6] = assay: In vivo activity (survivors) at optimal dose of 4 mg/kg, by intraperitoneal administration in BDF1 mice against L1210 leukemia cells; […] given as 0/10; format: functional
L1210 [7] = assay: as §2; details: Mus musculus
Thymidylate synthase = target: T2, Thymidylate synthase (Lactobacillus casei, UniProt P00469); assay: In vitro inhibitory concentration against Lactobacillus casei thymidylate synthetase; set-up: species or system Lacticaseibacillus casei
T2 sequence (P00469 whole entry): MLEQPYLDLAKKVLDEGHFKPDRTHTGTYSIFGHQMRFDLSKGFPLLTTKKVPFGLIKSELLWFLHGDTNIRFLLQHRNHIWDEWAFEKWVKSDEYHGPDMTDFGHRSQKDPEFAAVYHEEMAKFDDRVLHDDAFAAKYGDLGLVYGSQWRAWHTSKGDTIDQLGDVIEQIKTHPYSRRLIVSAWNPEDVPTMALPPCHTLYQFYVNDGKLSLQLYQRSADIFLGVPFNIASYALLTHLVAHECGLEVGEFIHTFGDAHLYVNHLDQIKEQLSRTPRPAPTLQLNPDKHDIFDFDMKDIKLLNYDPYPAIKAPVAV

Mus musculus [8] = assay: In vivo activity (survivors) at optimal dose of 4mg/kg, by intraperitoneal administration in BDF1 mice against L1210 leukemia cells; […] given as 4/21; format: functional
Mus musculus [9] = assay: as §3; format: functional; details: L1210, ip
[10] = target: T1, Folylpolyglutamate synthase, mitochondrial (Mus musculus); assay: Activity (relative Km) was evaluated in vitro by purified mouse liver folate polyglutamate synthetase (FPGS).
Summary of the method: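 Partially purified mouse liver FPGS incubated with each substrate for 1 h at 37 °C. Full saturation curves were run in duplicate at six concentrations, usually 0.2–3 apparent Km, and products were isolated. Kinetic constants came from Cleland analysis. Km is expressed relative to PteGlu, taken from saturation curves run in the same experiment.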

Mus musculus [11] = assay: In vivo activity(%ILS) at optimal dose of 1 mg/kg, by intraperitoneal administration in BDF1 mice against L1210 leukemia cells; format: functional; details: L1210, ip
Mus musculus [12] = assay: In vivo activity (survivors) at optimal dose of 1 mg/kg, by intraperitoneal administration in BDF1 mice against L1210 leukemia cells; […] given as 5/22; format: functional

SMILES | Relative Vmax [1] | Relative Km [3] | IC50 (L1210 [4]) [µM] | IC50 (Thymidylate synthase) [µM] | also measured
Nc1nc(O)c2cc(CCc3ccc(C(=O)N[C@@H](CCC(=O)O)C(=O)O)cc3)cnc2n1 | 0.9 | 0.68 | – | – | IC50 (Mus musculus [2]): > 100 µM
Nc1nc(N)c2nc(CNc3ccc(C(=O)N[C@@H](CCC(=O)O)C(=O)O)cc3)cnc2n1 [AMINOPTERIN] | 1.5 | 0.21 | 0.0021 | – | –
CN(Cc1cnc2nc(N)nc(N)c2n1)c1ccc(C(=O)N[C@@H](CCC(=O)O)C(=O)O)cc1 [METHOTREXATE] | – | – | – | – | ILS at 4 mg/kg (L1210 [5]): 85%; Survivors (Mus musculus [6]): 0; IC50 (L1210 [7]): 0.01 µM
Nc1nc(O)c2c(n1)NCC(CCc1ccc(C(=O)NC(CCC(=O)O)C(=O)O)cc1)C2 (stereo not given) | 1.24 | 0.05 | – | > 1000 | IC50 (Mus musculus [2]): 0.059 µM
Nc1nc(=O)c2nc(CNc3ccc(C(=O)N[C@@H](CCC(=O)O)C(=O)O)cc3)cnc2[nH]1 | 1 | – | – | – | Km app [3]: 1 rel
Nc1nc(N)c2cc(CCc3ccc(C(=O)NC(CCC(=O)O)C(=O)O)cc3)cnc2n1 (stereo not given) | 0.35 | – | 0.017 | 92 | Survivors (Mus musculus [8]): 4; ILS at 4 mg/kg (Mus musculus [9]): 130%; Relative Km [10]: 0.86
Nc1nc(O)c2c(n1)NCC(CNc1ccc(C(=O)N[C@@H](CCC(=O)O)C(=O)O)cc1)N2 (stereo not given in full) | 1.31 | 0.051 | – | – | –
Nc1nc2ncc(CCc3ccc(C(=O)N[C@@H](CCC(=O)O)C(=O)O)cc3)cc2c(=O)[nH]1 | – | – | – | 77 | –
Nc1nc(N)c2c(n1)NCC(CCc1ccc(C(=O)NC(CCC(=O)O)C(=O)O)cc1)C2 (stereo not given) | 1.61 | 0.23 | 0.0033 | 920 | ILS at 1 mg/kg (Mus musculus [11]): 111%; Survivors (Mus musculus [12]): 5
